A short description of experiment [1]: Inhibition of H+/K+-ATPase in sheep stomach parietal cells assessed as reduction in inorganic phosphate liberation using ATP as substrate measured after 10 to 15 mins. The following applies: Ovis aries. The method, boiled down:
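Enzyme came from sheep fundic mucosal scrapings, homogenized in sucrose/EGTA/Hepes-Tris buffer pH 7.4, then subcellular fractionation. Basal medium: 2 mmol L–1 ATP, 50 mmol L–1 Tris-HCl pH 7.5, with K+ and HCO3 stimulation. Reaction started with ATP, run at 37 °C and stopped with cold 20% TCA. Released Pi read by Fiske–Subbarow at 660 nm. Values are means of three determinations.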

Experiment [2] concerns Erythrocyte. The experiment in a line: Anti-inflammatory activity in human RBC assessed as inhibition of hypotonic solution-induced hemolysis after 10 mins by spectrophotometric method. Format: functional, cell-based. A digest of the protocol: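 Heparinized blood from one healthy donor (no NSAIDs for 2 weeks), washed in 0.9% saline, made into 40% (v/v) RBC stock in 10 mM sodium phosphate/154 mM NaCl, pH 7.4. Stock mixed with hypotonic buffer (50 mM NaCl, 10 mM phosphate, pH 7.4) plus sample at 20–100 μg mL–1. Incubated at room temperature, centrifuged, supernatant absorbance at 540 nm, % haemolysis inhibition versus blank.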

In brackets after ≈: the same amount, converted by molar mass.

On to `COc1ccc2[nH]c([S+]([O-])Cc3ncc(C)c(OC)c3C)nc2c1` (configuration not stated) [OMEPRAZOLE], for which the half-inhibitory concentration (IC50) in experiment [1] was found to be 46.1 µg/mL (≈ 134 µM).
As for `Cc1cccc2nc(N/N=C\c3ccc([N+](=O)[O-])cc3[N+](=O)[O-])sc12`, the IC50 is 80.6 µg/mL (≈ 226 µM) in experiment [1] and 12.7 µg/mL (≈ 35.7 µM) in experiment [2].
For `Cc1cccc2nc(N/N=C\c3ccc(F)cc3)sc12`, the values for the concentration for half-maximal inhibition (IC50) in experiment [1] and in experiment [2] were 66.1 µg/mL (≈ 232 µM) and 32.1 µg/mL (≈ 113 µM), respectively.
In the case of `COc1ccc(/C=N\Nc2nc3cccc(C)c3s2)cc1`, the 50% inhibitory concentration (IC50) in experiment [1] came out at 30.4 µg/mL (≈ 102 µM); in experiment [2] it was 72.7 µg/mL (≈ 244 µM).
On the same counts, the results for `COc1cc(/C=N\Nc2nc3cccc(C)c3s2)cc(Br)c1O` are 42.1 µg/mL (≈ 107 µM) and 56.4 µg/mL (≈ 144 µM).
The like results for `CCCCCC/C=N/Nc1nc2cccc(C)c2s1` were, in that order, 72.1 µg/mL (≈ 262 µM) and 82.2 µg/mL (≈ 298 µM).
On the same counts, the results for `Cc1cccc2nc(N/N=C/CC(C)C)sc12` are 82.2 µg/mL (≈ 332 µM) and 90.7 µg/mL (≈ 367 µM).
Take `COc1ccc(/C=N\Nc2nc3cccc(C)c3s2)c(OC)c1`: the half-inhibitory concentration (IC50) came to 20.4 µg/mL (≈ 62.2 µM) in experiment [1] and 68.1 µg/mL (≈ 208 µM) in experiment [2].
On the same counts, the results for `Cc1cccc2nc(N/N=C\c3cc(O)c(O)c(O)c3)sc12` are 8.99 µg/mL (≈ 28.5 µM) and 68.6 µg/mL (≈ 217 µM).
The like results for `Cc1cccc2nc(N/N=C/c3ccc[nH]3)sc12` were, in that order, 42.6 µg/mL (≈ 166 µM) and 46.2 µg/mL (≈ 180 µM).
On the same counts, the results for `Cc1cccc2nc(N/N=C/c3cc4ccccc4[nH]3)sc12` are 28.1 µg/mL (≈ 91.8 µM) and 30.2 µg/mL (≈ 98.5 µM).
With `Cc1cccc2nc(N/N=C\c3ccncc3)sc12`, the figures for the half-maximal inhibitory concentration (IC50) in experiment [1] and in experiment [2] were 40.2 µg/mL (≈ 150 µM) and 54.2 µg/mL (≈ 202 µM), respectively.
Consider `Cc1cccc2nc(N/N=C\c3ccc(O)c(Br)c3)sc12`, for which the IC50 in experiment [1] came out at 48.1 µg/mL (≈ 133 µM); in experiment [2] it was 52.4 µg/mL (≈ 145 µM).
The like results for `Cc1cccc2nc(N/N=C\c3ccc(Br)cc3Br)sc12` were, in that order, 66.1 µg/mL (≈ 156 µM) and 10.1 µg/mL (≈ 23.8 µM).
On the same counts, the results for `Cc1cccc2nc(N/N=C/c3ccco3)sc12` are 38.3 µg/mL (≈ 149 µM) and 50.1 µg/mL (≈ 195 µM).
The like results for `Cc1cccc2nc(N/N=C\c3ccc(Cl)cc3)sc12` were, in that order, 68.2 µg/mL (≈ 226 µM) and 28.7 µg/mL (≈ 95.2 µM).
Consider `COc1cc(/C=N\Nc2nc3cccc(C)c3s2)cc(OC)c1OC`, for which the IC50 in experiment [1] came to 12.8 µg/mL (≈ 35.7 µM); in experiment [2], 74.6 µg/mL (≈ 209 µM).
On the same counts, the results for `Cc1cccc2nc(N/N=C\c3ccc(Cl)cc3Cl)sc12` are 68.9 µg/mL (≈ 205 µM) and 18.2 µg/mL (≈ 54 µM).
The like results for `Cc1cccc2nc(N/N=C/c3cccs3)sc12` were, in that order, 30.4 µg/mL (≈ 111 µM) and 28.7 µg/mL (≈ 105 µM).
On the same counts, the results for `Cc1cccc2nc(N/N=C\c3ccc(F)cc3F)sc12` are 70.6 µg/mL (≈ 233 µM) and 16.1 µg/mL (≈ 53.2 µM).
On to `Cc1ccc(/C=N\Nc2nc3cccc(C)c3s2)cc1`, for which the values for the concentration for half-maximal inhibition (IC50) in experiment [1] and in experiment [2] were 34.2 µg/mL (≈ 121 µM) and 54.3 µg/mL (≈ 193 µM), respectively.
On the same counts, the results for `COc1cc(/C=N\Nc2nc3cccc(C)c3s2)ccc1OCc1ccccc1` are 42.9 µg/mL (≈ 106 µM) and 66.2 µg/mL (≈ 164 µM).
The like results for `Cc1cccc2nc(N/N=C\c3ccc(Oc4ccccc4)cc3)sc12` were, in that order, 56.4 µg/mL (≈ 157 µM) and 60.9 µg/mL (≈ 169 µM).
On to `Cc1cccc2nc(N/N=C\c3ccccc3)sc12`, for which the values for the IC50 in experiment [1] and in experiment [2] were 84.1 µg/mL (≈ 315 µM) and 80.1 µg/mL (≈ 300 µM), respectively.
On to `CC/C=N/Nc1nc2cccc(C)c2s1`, for which the IC50 in experiment [1] turned out to be 80.2 µg/mL (≈ 366 µM); in experiment [2], 78.5 µg/mL (≈ 358 µM).
In the case of `Cc1cccc2nc(N/N=C\c3ccc(O)cc3)sc12`, the IC50 is 26.3 µg/mL (≈ 92.9 µM) in experiment [1] and 60 µg/mL (≈ 212 µM) in experiment [2].
On the same counts, the results for `Cc1cccc2nc(N/N=C\c3ccc([N+](=O)[O-])cc3)sc12` are 72.2 µg/mL (≈ 231 µM) and 24.1 µg/mL (≈ 77.1 µM).
The like results for `Cc1cccc2nc(N/N=C\c3ccc(Br)cc3)sc12` were, in that order, 60.1 µg/mL (≈ 174 µM) and 20.1 µg/mL (≈ 58 µM).
On the same counts, the results for `COc1ccc(/C=N\Nc2nc3cccc(C)c3s2)cc1Br` are 54.4 µg/mL (≈ 145 µM) and 58.6 µg/mL (≈ 156 µM).
As for `Cc1cccc2nc(N/N=C\c3ccc(O)cc3O)sc12`, the results for the concentration for half-maximal inhibition (IC50) in experiment [1] and in experiment [2] were 14.1 µg/mL (≈ 47.2 µM) and 58.2 µg/mL (≈ 194 µM), respectively.
As to `COc1ccc2c(c1)c(CC(=O)O)c(C)n2C(=O)c1ccc(Cl)cc1` [INDOMETHACIN], in experiment [2], the half-maximal inhibitory concentration (IC50) was 40 µg/mL (≈ 112 µM).
In the case of `COc1ccc(/C=N\Nc2nc3cccc(C)c3s2)cc1O`, the 50% inhibitory concentration (IC50) in experiment [1] was determined as 26.2 µg/mL (≈ 83.6 µM); in experiment [2], 56.2 µg/mL (≈ 179 µM).

One may read the IC50 as the concentration needed to halve the response being measured.

Values taken from ChEMBL document CHEMBL4261521, “Synthesis of benzo[d]thiazole-hydrazone analogues: molecular docking and SAR studies of potential H+/K+ ATPase inhibitors and anti-inflammatory agents” (Medchemcomm, 2017).
